ChEMBL document CHEMBL5058577, “EUbOPEN Chemogenomics Library 2 (Multiplex)” (2022)

Test system: HEK-293T
Assay: Multiplex assay against HEK293T
Assay type: toxicity, cell-based
Settings: human
Outline: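 Per cents of healthy-nucleus cells form the tubulin, mitochondrial-mass and membrane-permeability phenotype values. Live cells were stained at seeding with Hoechst33342, BioTracker Green Microtubule Cytoskeleton Dye, MitoTracker Red and Annexin V Alexa Fluor 680. After compound addition they were imaged on a CQ1 microscope at 37°C and 5% CO2, and CellPathfinder machine-learning gating split them into Hoechst high-intensity objects or normal cells, normal cells into healthy, pyknosed or fragmented nuclei, and pyknosed cells into mitotic or apoptotic.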

[1] = 12 h, 1 µM, compound concentration 1 uM, replicate 1
[2] = 12 h, 1 µM, compound concentration 1 uM, replicate 2
[3] = 12 h, 10 µM, compound concentration 10 uM, replicate 1
[4] = 12 h, 10 µM, compound concentration 10 uM, replicate 2
[5] = 24 h, 1 µM, compound concentration 1 uM, replicate 1
[6] = 24 h, 1 µM, compound concentration 1 uM, replicate 2
[7] = 24 h, 10 µM, compound concentration 10 uM, replicate 1
[8] = 24 h, 10 µM, compound concentration 10 uM, replicate 2
[9] = 48 h, 1 µM, compound concentration 1 uM, replicate 1
[10] = 48 h, 1 µM, compound concentration 1 uM, replicate 2
[11] = 48 h, 10 µM, compound concentration 10 uM, replicate 1
[12] = 48 h, 10 µM, compound concentration 10 uM, replicate 2

CC(=O)NCCc1c(Cc2ccccc2)[nH]c2ccccc12 [LUZINDOLE]
Population Apoptotic (%) [1]: 38%
Population Fragmented Nuclei (%) [1]: 7%
Population Healthy Nuclei (%) [1]: 79%
Population Hoechst High Intensity Objects (%) [1]: 11%
Population Membrane Permeable-Phenotype (%) [1]: 0%
Population Mitochondria Different-Phenotype (%) [1]: 54%
Population Mitotic Cells (%) [1]: 61%
Population Normal (%) [1]: 88%
Population Pyknosed Nuclei (%) [1]: 12%
Population Tubulin-Different-Phenotype (%) [1]: 39%
Total Cell Count [1]: 412
Population Apoptotic (%) [2]: 43%
Population Fragmented Nuclei (%) [2]: 5%
Population Healthy Nuclei (%) [2]: 80%
Population Hoechst High Intensity Objects (%) [2]: 8%
Population Mitochondria Different-Phenotype (%) [2]: 68%
Population Mitotic Cells (%) [2]: 56%
Population Normal (%) [2]: 91%
Population Pyknosed Nuclei (%) [2]: 13%
Population Tubulin-Different-Phenotype (%) [2]: 27%
Total Cell Count [2]: 304
Population Apoptotic (%) [3]: 37%
Population Fragmented Nuclei (%) [3]: 8%
Population Healthy Nuclei (%) [3]: 77%
Population Hoechst High Intensity Objects (%) [3]: 10%
Population Membrane Permeable-Phenotype (%) [3]: 0%
Population Mitochondria Different-Phenotype (%) [3]: 61%
Population Mitotic Cells (%) [3]: 62%
Population Normal (%) [3]: 89%
Population Pyknosed Nuclei (%) [3]: 14%
Population Tubulin-Different-Phenotype (%) [3]: 45%
Total Cell Count [3]: 379
Population Apoptotic (%) [4]: 53%
Population Fragmented Nuclei (%) [4]: 5%
Population Healthy Nuclei (%) [4]: 80%
Population Hoechst High Intensity Objects (%) [4]: 9%
Population Mitochondria Different-Phenotype (%) [4]: 72%
Population Mitotic Cells (%) [4]: 46%
Population Normal (%) [4]: 90%
Population Tubulin-Different-Phenotype (%) [4]: 35%
Total Cell Count [4]: 315
Population Apoptotic (%) [5]: 20%
Population Fragmented Nuclei (%) [5]: 12%
Population Healthy Nuclei (%) [5]: 75%
Population Hoechst High Intensity Objects (%) [5]: 7%
Population Membrane Permeable-Phenotype (%) [5]: 0%
Population Mitochondria Different-Phenotype (%) [5]: 33%
Population Mitotic Cells (%) [5]: 80%
Population Normal (%) [5]: 92%
Population Pyknosed Nuclei (%) [5]: 11%
Population Tubulin-Different-Phenotype (%) [5]: 26%
Total Cell Count [5]: 546
Population Apoptotic (%) [6]: 40%
Population Fragmented Nuclei (%) [6]: 7%
Population Healthy Nuclei (%) [6]: 82%
Population Hoechst High Intensity Objects (%) [6]: 8%
Population Mitochondria Different-Phenotype (%) [6]: 45%
Population Mitotic Cells (%) [6]: 60%
Population Normal (%) [6]: 91%
Population Pyknosed Nuclei (%) [6]: 10%
Population Tubulin-Different-Phenotype (%) [6]: 18%
Total Cell Count [6]: 379
Population Apoptotic (%) [7]: 40%
Population Fragmented Nuclei (%) [7]: 9%
Population Healthy Nuclei (%) [7]: 81%
Population Hoechst High Intensity Objects (%) [7]: 10%
Population Membrane Permeable-Phenotype (%) [7]: 1%
Population Mitochondria Different-Phenotype (%) [7]: 40%
Population Mitotic Cells (%) [7]: 60%
Population Normal (%) [7]: 89%
Population Pyknosed Nuclei (%) [7]: 8%
Population Tubulin-Different-Phenotype (%) [7]: 32%
Total Cell Count [7]: 502
Population Apoptotic (%) [8]: 28%
Population Fragmented Nuclei (%) [8]: 11%
Population Healthy Nuclei (%) [8]: 77%
Population Hoechst High Intensity Objects (%) [8]: 11%
Population Membrane Permeable-Phenotype (%) [8]: 0%
Population Mitochondria Different-Phenotype (%) [8]: 58%
Population Mitotic Cells (%) [8]: 71%
Population Normal (%) [8]: 88%
Population Pyknosed Nuclei (%) [8]: 11%
Population Tubulin-Different-Phenotype (%) [8]: 24%
Total Cell Count [8]: 388
Population Apoptotic (%) [9]: 24%
Population Fragmented Nuclei (%) [9]: 16%
Population Healthy Nuclei (%) [9]: 78%
Population Hoechst High Intensity Objects (%) [9]: 3%
Population Membrane Permeable-Phenotype (%) [9]: 1%
Population Mitochondria Different-Phenotype (%) [9]: 16%
Population Mitotic Cells (%) [9]: 75%
Population Normal (%) [9]: 96%
Population Pyknosed Nuclei (%) [9]: 5%
Population Tubulin-Different-Phenotype (%) [9]: 12%
Total Cell Count [9]: 965
Population Apoptotic (%) [10]: 46%
Population Fragmented Nuclei (%) [10]: 12%
Population Healthy Nuclei (%) [10]: 82%
Population Hoechst High Intensity Objects (%) [10]: 6%
Population Membrane Permeable-Phenotype (%) [10]: 0%
Population Mitochondria Different-Phenotype (%) [10]: 23%
Population Mitotic Cells (%) [10]: 53%
Population Normal (%) [10]: 93%
Population Tubulin-Different-Phenotype (%) [10]: 13%
Total Cell Count [10]: 522
Population Apoptotic (%) [11]: 27%
Population Fragmented Nuclei (%) [11]: 13%
Population Healthy Nuclei (%) [11]: 79%
Population Hoechst High Intensity Objects (%) [11]: 9%
Population Membrane Permeable-Phenotype (%) [11]: 0%
Population Mitochondria Different-Phenotype (%) [11]: 27%
Population Mitotic Cells (%) [11]: 72%
Population Normal (%) [11]: 90%
Population Pyknosed Nuclei (%) [11]: 7%
Population Tubulin-Different-Phenotype (%) [11]: 17%
Total Cell Count [11]: 742
Population Apoptotic (%) [12]: 36%
Population Fragmented Nuclei (%) [12]: 11%
Population Healthy Nuclei (%) [12]: 82%
Population Hoechst High Intensity Objects (%) [12]: 6%
Population Mitochondria Different-Phenotype (%) [12]: 32%
Population Mitotic Cells (%) [12]: 63%
Population Normal (%) [12]: 93%
Population Pyknosed Nuclei (%) [12]: 5%
Population Tubulin-Different-Phenotype (%) [12]: 19%
Total Cell Count [12]: 573
